Most compounds without a hit are left out; they make up all but 1.9% or so of the library.
IMP-1 inhibitor: IMP-1 metallo-beta-lactamase inhibitors, primary screen, biochemical, epi-absorbance readout, Pseudomonas aeruginosa enzyme. purified IMP-1, nitrocefin hydrolysis, epi-absorbance fluorescence. inhibition, % at 5.6 µM. 290,000 tested, 0.45% active;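 active means inhibition above the mean plus 3 SD of all compounds in the same screening run, cut at about 4.5% in these data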
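Test system: recombinant IMP-1 enzyme, purified / Medium: HEPES buffer pH 7.1 with ZnSO4 and Brij 35 / Doses: single dose, 5.6 µM / Times: 25 °C, 15 min preincubation, 25 min reaction / Detection: Epi-absorbance via hydrolysed-nitrocefin quenching of white-plate fluorescence, 480/530 nm, EDTA stop / Evaluation: percent inhibition from optical density relative to buffer-blank wells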
NadD block: inhibitors of S. aureus NadD, primary screen, biochemical, colorimetric, uHTS | purified NadD enzyme, colorimetric absorbance read-out | inhibition, % at 20 µM | AID 602399, 2012 | 360,000 tested, 0.78% active | Nicotinate-nucleotide adenylyltransferase NadD (Staphylococcus aureus N315); in the data active means inhibition above about 26%
VIM-2 inhibitor: VIM-2 metallo-beta-lactamase inhibitors, primary screen, biochemical, epi-absorbance readout, Pseudomonas aeruginosa enzyme | 290,000 tested, 0.89% active | inhibition, % at 5.6 µM | purified VIM-2, nitrocefin hydrolysis, epi-absorbance fluorescence;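 active means inhibition above the mean of all tested compounds plus 3 SD, cutoff set per screening run, cut at about 7.5% in these data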;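 further: red hydrolysis product quenches plate fluorescence so inhibitors raise well fluorescence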
core dimer inh: inhibitors of HCV core protein dimerization, primary screen, biochemical, TR-FRET, high-throughput. TR-FRET GST/Flag-core106 dimerization, 1536-well. inhibition, % at 5 µM. 300,000 tested, 0.33% active;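 active means inhibition above the mean of all tested compounds plus 3 SD, set per screening campaign, cut at about 45% in these data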
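Material: GST/Flag-tagged HCV core106 proteins. Incubation: 4 h, 22.5 °C incubation. Read-out basis: inhibition (%) from 671 over 617 nm ratio. Measured by: TR-FRET, excitation 340 nm, emission 617 and 671 nm.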
NadD conf: inhibitors of S. aureus NadD, confirmation, biochemical, colorimetric, single concentration; shares compounds with NadD block; purified S. aureus NadD, colorimetric enzyme assay; inhibition, % at 20 µM; 2,000 tested, 13% active; AID 624309, 2012; in the data active means inhibition mostly above about 42%, no sharp cut-off; inactive means mostly below about 42%
Hits are given with their value; n = inactive; x = no result given.

SMILES	IMP-1 inhibitor	NadD block	VIM-2 inhibitor	core dimer inh	NadD conf
Cc1ccc(NC(=O)c2c3c(nc4ccccc24)CCC3)cc1	n	n	n	n	x
O=c1c2ccccc2sn1-c1ccc(S(=O)(=O)N2CCCCC2)cc1	n	31	n	n	n
CCOC(=O)C1=C(c2ccccc2)N=c2sc(=Cc3cc(OC)c(OC)c(OC)c3)c(=O)n2C1c1cccs1 (stereo not drawn)	x	n	x	x	x
O=C(NCC(c1ccco1)N1CCCC1)c1ccc(S(=O)(=O)Nc2ccccc2F)cc1 (stereo not drawn)	x	n	x	n	x
O=C(Nc1ccc(F)cc1)Nc1ccc(N2CCCC2)c(S(=O)(=O)Nc2ccccc2Cl)c1	n	30	n	n	n
O=C(NC1CCCCC1)c1nn2c(C(F)(F)F)cc(-c3ccco3)nc2c1Br	n	n	n	n	x
Cc1ccc2sc(NC(=O)C3CC3)nc2c1C	n	n	n	n	x
O=C(CCCCn1c(=O)[nH]c2ccsc2c1=O)NCc1ccc2c(c1)OCO2	n	n	n	n	x
Cc1ccc(Cn2c(C3CCCN3c3nc(-c4ccc(F)cc4)cs3)nc3cc(Cl)c(Cl)cc32)cc1 (stereo not drawn)	x	49	x	n	n
C/C(=N\NC(=O)c1ccc(OC2OCCOC2Oc2ccc(C(=O)N/N=C(\C)c3ccncc3)cc2)cc1)c1ccncc1 (stereo not drawn)	n	32	n	n	n
Cc1[nH]n2c(=O)cc(-c3ccc([N+](=O)[O-])cc3)nc2c1-c1ccccc1	n	34	n	n	51
CCOC(=O)c1cnc2c(ccc3ccccc32)c1NCCO	n	n	n	n	x
O=C(Nc1ccc(Cl)cc1)[C@@H]1[C@@H]2C(=O)N(c3ccc(Cl)cc3)C(=O)[C@@H]2[C@H]2C=CC=NN21	n	37	n	n	n
COc1ccc(Cn2c(C)nc3c(c2=O)c2nc4ccccc4nc2n3Cc2ccco2)cc1	x	38	x	x	n
Cc1ccc(-c2nnc3c4ccccc4c(C)nn23)cc1NC(=O)CN1CCOCC1	n	x	n	x	x
Cc1cccn2c(=O)c3cc(C(=O)N4CCCCC4C)sc3nc12 (stereo not drawn)	x	n	x	x	x
CCc1nnc2c(N(C)S(=O)(=O)c3ccc(C)cc3)nc3ccccc3n12	n	n	n	n	x
O=C(Nc1cc(S(=O)(=O)Nc2ccc(Cl)cc2)ccc1O)c1ccc(S(=O)(=O)N2CCCCCC2)cc1	n	44	n	n	n
COc1ccc(CCNC(=O)CCC(=O)N2CCOc3ccccc32)cc1OC	n	n	n	n	x
O=C(Nc1ccc(Cl)c(Cl)c1)Nc1ccc(N2CCCC2)c(S(=O)(=O)Nc2ccccc2Cl)c1	n	31	n	n	n
COc1ccc(NC(=O)COC(=O)C2CCN(S(=O)(=O)c3cccs3)CC2)cc1OC	x	n	x	x	x
Cc1cc(C)n2nc(C(=O)N/N=C/c3c4ccccc4cc4ccccc34)nc2n1	n	29	n	n	n
CCOC(=O)c1nnn2c1nc(SCC(C)=O)c1ccccc12	n	n	n	n	x
COc1ccc(NC(=O)CSc2nc3nc(-c4cccs4)cc(C(F)(F)F)c3c(=O)[nH]2)c(OC)c1	n	40	n	n	60
CCOP(=O)(O)c1ccccc1OCCOCCOc1ccccc1P(=O)(O)OCC	n	n	n	n	x
SMILES	IMP-1 inhibitor	NadD block	VIM-2 inhibitor	core dimer inh	NadD conf
CCOc1ccc(CCN2C(=S)N([C@@H](Cc3ccccc3)CN3CCCC3CN3C(=S)NC[C@@H]3Cc3ccccc3)C[C@@H]2Cc2ccc(O)cc2)cc1 (stereo partly drawn)	x	50	x	x	n
COc1ccc(S(=O)(=O)NCC(=O)O)cc1C(=O)NC1CCCCC1	n	n	n	n	x
O=C(COC(=O)/C=C/c1ccc([N+](=O)[O-])cc1)NC(c1ccccc1)c1ccccc1	n	n	n	n	x
CCN(CC)c1ccc(C(=O)NNC(=O)Cn2c(=O)cnc3ccccc32)cc1	x	n	x	x	x
CC1(C(=O)Nc2ccc3c(c2)OCO3)Cc2c(-c3cccc(C(F)(F)F)c3)ccnc2O1 (stereo not drawn)	x	n	x	x	x
O=C(CSc1nnc(-c2ccccn2)n1Cc1ccco1)c1ccc(-c2ccccc2)cc1	n	50	n	n	n
CC(C)(C)NC(=O)NC(=O)COC(=O)CCC1CCCC1	n	n	n	n	x
COC(=O)c1sccc1NC(=O)C1C2C=CC(O2)C1C(=O)O (stereo not drawn)	n	n	n	n	x
CC(=O)Oc1ccc(C(=O)[C@H]2[C@H]3C(=O)N(c4ccc5ccccc5c4)C(=O)[C@H]3[C@@H]3C=CC=NN32)cc1	n	40	n	n	n
[O-][n+]1onc2c1CCC(=N/O)/C2=N\Nc1ccccc1	n	x	n	n	x
Cc1ccc(-n2c(C)cc(C3=NNC(=NC4CC4)SC3)c2C)cc1C	n	n	n	n	x
COc1cccc(CCNC(=O)C2CCC(=O)N(C3CC3)C2)c1OC (stereo not drawn)	n	n	n	x	x
COc1ccc(S(=O)(=O)Nc2cccc(S(=O)(=O)NC3=NCCC3)c2)cc1[N+](=O)[O-]	x	n	x	n	x
CC(=Nc1ccccc1)C1=C(O)C(Cc2ccc(O)cc2)NC1=O (stereo not drawn)	x	n	x	x	x
COc1ccc(N(CC(=O)N/N=C/c2ccc(-c3ccc([N+](=O)[O-])cc3)o2)S(=O)(=O)c2ccc(C)cc2)cc1Cl	n	40	n	63	n
COc1ccccc1C(=O)CC(=O)c1ccccc1	n	n	n	n	x
OCCNc1nc(Nc2ccccc2O)nc(N2CCCC2)n1	x	n	x	n	x
O=C(Nc1ccc(N2CCCC2)cc1)c1cc(Cl)ccc1Cl	n	52	n	n	n
COc1cc2c(NCCCCCO)ncnc2c(OC)c1OC	x	n	x	x	x
CC(=O)NC(Cc1cccc(C)c1)C(=O)NC1CCN(S(=O)(=O)c2ccccc2)CC1 (stereo not drawn)	n	n	n	n	x
CCc1ccc(C2CC(=O)N3CN(c4ccccc4)CSC3=C2C#N)cc1 (stereo not drawn)	n	64	n	n	n
CCOc1ccc(CCN2C(=S)N([C@@H](Cc3ccc(O)cc3)CN3CCC[C@@H]3CN3C(=S)NC[C@@H]3Cc3ccc(O)cc3)C[C@@H]2Cc2ccc(O)cc2)cc1	x	36	x	x	n
Clc1ccc(C2=Nn3c(nnc3-c3cc(-c4ccccc4)n[nH]3)SC2)cc1	n	45	n	n	n
CCOC(=O)C1=C(N)n2c(s/c(=C/c3ccco3)c2=O)=C(C(=O)OC)C1c1ccco1 (stereo not drawn)	n	31	n	n	n
Cc1ccc(Cn2c(CCNc3nc(-c4ccc(Cl)c([N+](=O)[O-])c4)cs3)nc3cc(Cl)c(Cl)cc32)cc1	x	48	x	n	n
SMILES	IMP-1 inhibitor	NadD block	VIM-2 inhibitor	core dimer inh	NadD conf
Cc1oc2ccc(NS(=O)(=O)c3ccc(C(C)(C)C)cc3)cc2c1C(=O)Nc1ccccc1	n	33	n	54	n
CCC(C)C(=O)Nc1nc(C)c(-c2csc(Nc3cc(Cl)ccc3OC)n2)s1 (stereo not drawn)	n	32	n	n	n
CCOC(=O)c1ccc(N2CSC3=C(C#N)C(c4cccs4)CC(=O)N3C2)cc1 (stereo not drawn)	n	n	n	n	x
CC(C)Oc1ccc(CN2CCC2(C)C(=O)NCc2cccc3ccccc23)cc1 (stereo not drawn)	x	n	x	x	x
Cc1cc(C)cc(NC(=S)NCCN2CCOCC2)c1	n	n	n	n	x
COc1ccc(N(CC(=O)N/N=C/c2ccc(-c3ccc([N+](=O)[O-])cc3)o2)S(=O)(=O)c2ccc(C)cc2)cc1	n	42	n	52	n
CCCNC(=O)c1c(O)c2cccc3c2n(c1=O)CCC3	n	n	n	x	x
